Experimental data from ChEMBL document CHEMBL2407032, “Structural modification of pantothenamides counteracts degradation by pantetheinase and improves antiplasmodial activity” (ACS Med Chem Lett, 2013).

How the values were obtained:
[1] = test system: Plasmodium falciparum; experiment: Antiplasmodial activity against intraerythrocytic Plasmodium falciparum 3D7 infected in human erythrocytes in heat treated RPMI-1640 culture medium assessed as parasite growth inhibition after 96 hrs by microscopic analysis; type: functional, organism-based; details: 3D7, 96 h
How it was run: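 3D7 ring-stage-initiated cultures in erythrocytes, grown 96 h in aged Albumax-complete RPMI. The medium was heat-treated for a prolonged time to reduce pantetheinase activity and held 1 μM pantothenic acid. IC50 from concentration-response. Mean ± SEM (or range/2) of at least two independent experiments, each in triplicate.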

[2] = test system: Plasmodium falciparum; experiment: Antiplasmodial activity against intraerythrocytic Plasmodium falciparum 3D7 infected in human erythrocytes in fresh RPMI-1640 culture medium assessed as parasite growth inhibition after 96 hrs by microscopic analysis in presence of pantetheinase; type: functional, organism-based; details: 3D7, 96 h
How it was run: (§1)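 3D7 parasites in erythrocytes, started mostly at ring stage, grown 96 h in freshly prepared Albumax-complete RPMI (pantetheinase active) with 1 μM pantothenic acid. IC50 from concentration-response. Mean ± SEM (or range/2) of at least two independent experiments, each in triplicate.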

[3] = test system: pantetheinase; experiment: Drug metabolism of the compound assessed as compound hydrolysis at 200 uM after 10 mins by fluorescence assay in presence of recombinant human pantetheinase; type: physicochemical; details: read-out: Drug metabolism
[4] = test system: Plasmodium falciparum; experiment: Antiplasmodial activity against intraerythrocytic Plasmodium falciparum 3D7 infected in human erythrocytes in fresh RPMI-1640 culture medium assessed as parasite growth inhibition after 96 hrs by microscopic analysis; type: functional, organism-based; details: 3D7, 96 h; how it was run: as §1
[5] = test system: Jurkat; experiment: Cytotoxicity against human Jurkat cells after 96 hrs by SYBR green assay in presence of pantothenic acid; type: cell-based
How it was run: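 Human leukemic T-cell line grown 96 h in medium with 1 μM pantothenic acid. IC50 from concentration-response profiles. Means ± SEM of three independent experiments performed in triplicate.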

[6] = Selectivity index, ratio of IC50 for human Jurkat cells to IC50 for intraerythrocytic Plasmodium falciparum 3D7 infected in human erythrocytes in fresh RPMI-1640 culture medium; type: toxicity, cell-based; details: read-out: Ratio IC50

| Structure (SMILES) | IC50 [1] [µM] | IC50 [2] [µM] | metabolised at 10 min, 200 µM [3] [%] | IC50 [4] [µM] | IC50 [5] [µM] | selectivity ratio [6] |
| --- | --- | --- | --- | --- | --- | --- |
| CC(C)(CO)[C@@H](O)C(=O)NCC(=O)NCc1ccccc1 | 127 | > 200 | 5 | 122 | – | – |
| CCCCCNC(=O)CCNC(=O)[C@H](O)C(C)(C)CO | 7.5 | – | – | 182 | – | – |
| CCCCCNC(=O)CNC(=O)[C@H](O)C(C)(C)CO | 14 | 142 | 5 | 7 | – | – |
| COc1ccc(CNC(=O)CNC(=O)[C@H](O)C(C)(C)CO)cc1 | 71 | 189 | 5 | 26 | – | – |
| CC(C)(CO)[C@@H](O)C(=O)NCCCC(=O)NCc1ccccc1 | 4.7 | > 200 | 5 | 6.1 | – | – |
| CCCCCCNC(=O)CCCNC(=O)[C@H](O)C(C)(C)CO | 14 | 199 | 5 | 8 | – | – |
| CC(C)(CO)[C@@H](O)C(=O)NCCCC(=O)NCc1ccc(C(F)(F)F)cc1 | – | – | 5 | – | – | – |
| CCCCCCCNC(=O)CNC(=O)[C@H](O)C(C)(C)CO | – | – | 5 | 46 | – | – |
| CN(C)c1cccc2c(S(=O)(=O)NCCCCCNC(=O)CCNC(=O)[C@H](O)C(C)(C)CO)cccc12 | – | – | – | > 200 | – | – |
| CCCCCCCNC(=O)CCCNC(=O)[C@H](O)C(C)(C)CO | – | – | 5 | 11 | – | – |
| CN(C)c1cccc2c(S(=O)(=O)NCCCCCNC(=O)CNC(=O)[C@H](O)C(C)(C)CO)cccc12 | – | 157 | 5 | 155 | – | – |
| CCCNC(=O)CNC(=O)[C@H](O)C(C)(C)CO | – | – | 5 | 13 | – | – |
| CC(C)CCNC(=O)CCCNC(=O)[C@H](O)C(C)(C)CO | – | – | 5 | 8.9 | – | – |
| CC(C)(CO)[C@@H](O)C(=O)NCC(=O)NCCc1ccccc1 | – | 135 | 5 | 3.4 | 53 | 16 |
| CC(C)(CO)[C@@H](O)C(=O)NCCCC(=O)NCCc1ccccc1 | – | 139 | 5 | 2.1 | 99 | 47 |
| CC(C)(CO)[C@@H](O)C(=O)NCCC(=O)NCc1ccccc1 | > 200 | – | – | > 200 | – | – |
| CC(C)(CO)[C@@H](O)C(=O)NCCC(=O)NCc1cccc(C(F)(F)F)c1 | 156 | – | – | > 200 | – | – |
| CC(C)CNC(=O)CCNC(=O)[C@H](O)C(C)(C)CO | 1.1 | – | – | 200 | – | – |
| CCCNC(=O)CCCNC(=O)[C@H](O)C(C)(C)CO | – | – | 5 | 13 | – | – |
| CC(C)(CO)[C@@H](O)C(=O)NCCC(=O)NCc1ccc2c(c1)OCO2 | – | – | – | 144 | – | – |
| CC(C)(CO)[C@@H](O)C(=O)NCC(=O)NCc1ccc2c(c1)OCO2 | – | > 200 | 5 | 53 | – | – |
| CCCCNC(=O)CCNC(=O)[C@H](O)C(C)(C)CO | – | – | – | > 200 | – | – |
| CC(C)CNC(=O)CNC(=O)[C@H](O)C(C)(C)CO | – | – | 5 | 18 | – | – |
| CC(C)(CO)[C@@H](O)C(=O)NCCC(=O)NCC1CC1 | – | – | – | 149 | – | – |
| CC(C)CNC(=O)CCCNC(=O)[C@H](O)C(C)(C)CO | – | – | 5 | 11 | – | – |
| CC(C)(CO)[C@@H](O)C(=O)NCC(=O)NCC1CCCCC1 | 140 | – | 5 | 164 | – | – |
| CC(C)(CO)[C@@H](O)C(=O)NCC(=O)NCc1ccc(C(F)(F)F)cc1 | 45 | 57 | 5 | 48 | – | – |
| CSCCCNC(=O)CCNC(=O)[C@H](O)C(C)(C)CO | 0.23 | – | – | 143 | – | – |

| Structure (SMILES) | IC50 [1] [µM] | IC50 [2] [µM] | metabolised at 10 min, 200 µM [3] [%] | IC50 [4] [µM] | IC50 [5] [µM] | selectivity ratio [6] |
| --- | --- | --- | --- | --- | --- | --- |
| CCCCNC(=O)CCCNC(=O)[C@H](O)C(C)(C)CO | – | – | 25 | 11 | – | – |
| COc1ccc(CNC(=O)CCNC(=O)[C@H](O)C(C)(C)CO)cc1 | > 200 | – | – | > 200 | – | – |
| CCSCCNC(=O)CNC(=O)[C@H](O)C(C)(C)CO | 11 | 200 | 5 | 10 | – | – |
| CCCCNC(=O)CNC(=O)[C@H](O)C(C)(C)CO | – | – | 25 | 5.3 | – | – |
| CCCCCCCNC(=O)CCNC(=O)[C@H](O)C(C)(C)CO | – | – | – | > 200 | – | – |
| CCCNC(=O)CCNC(=O)[C@H](O)C(C)(C)CO | – | – | – | 199 | – | – |
| CSCCCNC(=O)CCCNC(=O)[C@H](O)C(C)(C)CO | – | – | 5 | 7.7 | – | – |
| CC(C)(CO)[C@@H](O)C(=O)NCC(=O)NCc1ccc(OC(F)(F)F)cc1 | 64 | > 200 | 5 | 71 | – | – |
| CC(C)(CO)[C@@H](O)C(=O)NCCCC(=O)NCC1CC1 | – | – | 5 | 12 | – | – |
| CC(C)(CO)[C@@H](O)C(=O)NCCC(=O)NCCc1ccccc1 | 0.02 | – | – | 53 | – | – |
| CC(C)(CO)[C@@H](O)C(=O)NCCCC(=O)NCc1cccc(C(F)(F)F)c1 | – | – | 5 | – | – | – |
| CC(C)(CO)[C@@H](O)C(=O)NCCC(=O)NCc1ccc(OC(F)(F)F)cc1 | 136 | – | – | > 200 | – | – |
| COc1cccc(CNC(=O)CCNC(=O)[C@H](O)C(C)(C)CO)c1 | > 200 | – | – | > 200 | – | – |
| COc1cccc(CNC(=O)CCCNC(=O)[C@H](O)C(C)(C)CO)c1 | 22 | > 200 | 5 | 21 | – | – |
| COc1cccc(CNC(=O)CNC(=O)[C@H](O)C(C)(C)CO)c1 | > 200 | – | 5 | > 200 | – | – |
| CC(C)CCNC(=O)CCNC(=O)[C@H](O)C(C)(C)CO | – | – | – | > 200 | – | – |
| COc1ccc(CNC(=O)CCCNC(=O)[C@H](O)C(C)(C)CO)cc1 | 10 | > 200 | 5 | 9.5 | – | – |
| CSCCCNC(=O)CNC(=O)[C@H](O)C(C)(C)CO | – | – | 5 | 38 | – | – |
| CCCCCCNC(=O)CCNC(=O)[C@H](O)C(C)(C)CO | 0.55 | – | – | 134 | – | – |
| CC(C)(CO)[C@@H](O)C(=O)NCCC(=O)NCc1ccc(C(F)(F)F)cc1 | 117 | – | – | 107 | – | – |
| CC(C)(CO)[C@@H](O)C(=O)NCCC(=O)NCC1CCCCC1 | > 200 | – | – | > 200 | – | – |
| CCSCCNC(=O)CCNC(=O)[C@H](O)C(C)(C)CO | 0.28 | – | – | 87 | – | – |
| CC(C)(CO)[C@@H](O)C(=O)NCC(=O)NCC1CC1 | – | 183 | 5 | 6.4 | – | – |
| CC(C)(CO)[C@@H](O)C(=O)NCC(=O)NCc1cccc(C(F)(F)F)c1 | 116 | 177 | 5 | 89 | – | – |
| CC(C)CCNC(=O)CNC(=O)[C@H](O)C(C)(C)CO | – | – | 5 | 12 | – | – |
| CC(C)(CO)[C@@H](O)C(=O)NCCCC(=O)NCc1ccc(OC(F)(F)F)cc1 | 4.9 | > 200 | 5 | 6.3 | – | – |
| CN(C)c1cccc2c(S(=O)(=O)NCCCCCNC(=O)CCCNC(=O)[C@H](O)C(C)(C)CO)cccc12 | – | – | 5 | – | – | – |
